Bioassay records deposited in PubChem BioAssay by Broad Institute.
A selection: hits, their analogues and other compounds. The true share with any hit is near 2.2%.
FN deposit inh = fibronectin deposition inhibition; AID 743247; AH1F fibroblasts, Alexa488-fibronectin deposition fluorescence, overnight; inhibition, % at 12.6 µM; 350,000 compounds, 0.086% hits;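 active = mean inhibition across replicates of 30% or more, regardless of how many single replicates reach that level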;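 also: positive control wells lacked labelled fibronectin entirely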
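Test system: AH1F fibroblast monolayer depositing Alexa488-labelled fibronectin into matrix. Input: 10000 cells per well. Technique: fluorescence, ex 485 nm, em 525 nm. Buffer or medium: DMEM plus 2% serum, read in PBS. Timing: 1 h cell adhesion before compound, then overnight fibronectin incubation. Compound: single dose, pinned. Read-out basis: inhibition from reduced deposited-fibronectin fluorescence.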
ERAP1 inh = ERAP1 (human) enzyme inhibition | Q9NZ08 | inhibition, % at 10.7 µM | 340,000 compounds, 0.15% hits | AID 652197 | recombinant ERAP1, Leu-AMC fluorescence, 60 min;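 active = mean replicate inhibition of at least 30%, or all replicates individually reaching that 30% level; inactive = mean below 30% and not every replicate reaching it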;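 also: 0% = neutral control wells and 100% = L-leucinethiol positive control wells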
SIRT5 block = inhibitors of human sirtuin-5 desuccinylase. inhibition, % at 15 µM. Purified SirT5, succinyl-peptide AMC, trypsin-coupled fluorescence. 330,000 compounds, 1.1% hits. Q9NXA8. AID 652115; in the data active = inhibition above about 15%
Target sequence (Q9NXA8 whole entry, looked up): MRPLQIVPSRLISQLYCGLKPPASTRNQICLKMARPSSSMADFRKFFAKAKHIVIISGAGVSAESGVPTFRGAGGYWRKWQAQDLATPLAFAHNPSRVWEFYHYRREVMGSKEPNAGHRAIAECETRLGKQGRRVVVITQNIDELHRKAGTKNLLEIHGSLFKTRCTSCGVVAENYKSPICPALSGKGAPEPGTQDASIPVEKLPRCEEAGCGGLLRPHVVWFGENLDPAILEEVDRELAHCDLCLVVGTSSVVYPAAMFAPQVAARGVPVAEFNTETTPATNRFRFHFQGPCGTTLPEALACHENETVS
PGC1a acetyl inh = PGC1a acetylation modulation, inhibitor mode | U2OS PGC1a acetylation, AlphaScreen anti-acetyl-lysine; with virally co-expressed GCN5 acetyltransferase | inhibition, % at 15.6 µM | 350,000 compounds, 0.17% hits | AID 651687;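 active = every replicate shows inhibition of at least 40%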;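 also: 0% = neutral control wells and 100% = positive control wells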
FGF22 binding = shifts melting point of recombinant human FGF22; Q9HCT0; recombinant FGF22 thermal shift, SYPRO orange fluorescence; percent of sucrose octasulfate shift, DMSO zero; activity (Tm shift, normalised), % at 9.99 µM; 340,000 compounds, 1.5% hits;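 active = mean Tm shift, scaled 0 neutral to 100 positive control, at about 1.3% or above, every replicate too, limit read from the data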
Target sequence (Q9HCT0 whole entry, looked up): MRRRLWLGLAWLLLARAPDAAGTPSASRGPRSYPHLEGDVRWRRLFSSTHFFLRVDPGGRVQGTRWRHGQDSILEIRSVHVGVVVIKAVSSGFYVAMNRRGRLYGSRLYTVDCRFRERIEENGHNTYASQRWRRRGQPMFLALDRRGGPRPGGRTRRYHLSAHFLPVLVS
* marks the source's active call; other numbers are inactive results; ! = not confirmed by another sample.

`COCc1cc(CN2CCN(Cc3ccsc3)C(CCO)C2)ccc1OC` (stereo not given) gave FN deposit inh -2, ERAP1 inh -1, SIRT5 block -3 and FGF22 binding 43*.
`Cc1cc(-c2ccc(Br)cc2)n[nH]1` gave FN deposit inh 4, SIRT5 block 16*, PGC1a acetyl inh 3 and FGF22 binding 0.
For O=C(C[C@@H]1C=C[C@@H](NC(=O)CCN2CCCCC2)[C@H](CO)O1)NCc1ccc(Cl)c(Cl)c1 the results were FN deposit inh -3, ERAP1 inh 2, SIRT5 block 10, PGC1a acetyl inh -2 and FGF22 binding 0.
For C[C@@H](NC(=O)C[C@H]1C=C[C@@H](NC(=O)C2CCOCC2)[C@H](CO)O1)c1ccccc1 the results were ERAP1 inh -2, SIRT5 block 2, PGC1a acetyl inh -4 and FGF22 binding 0.
Screening CC(C)NC(=O)Nc1ccc2c(c1)C(=O)N([C@H](C)CO)C[C@H](C)[C@H](CN(C)C(=O)Cc1ccccc1)OCCCC[C@H](C)O2 returned FN deposit inh 4, ERAP1 inh 0, SIRT5 block 19*, PGC1a acetyl inh 3 and FGF22 binding 0.
Screening C[C@@H]1CCCCO[C@H](CN(C)S(=O)(=O)c2cccs2)[C@@H](C)CN([C@@H](C)CO)C(=O)c2cc(NS(=O)(=O)c3ccccc3)ccc2O1 returned FN deposit inh -11, ERAP1 inh -6, SIRT5 block 1 and PGC1a acetyl inh 2.
`O=S(=O)(c1ccc(F)cc1)N1CCCCN2[C@@H](CO)[C@@H](c3ccc(-c4ccccc4F)cc3)[C@@H]2C1` gave ERAP1 inh 2, SIRT5 block 16*, PGC1a acetyl inh -20 and FGF22 binding 0.
`CC(C)(C)c1ccc(C(=O)O/N=C(\N)Cc2cccs2)cc1` gave FN deposit inh -3, ERAP1 inh -5, SIRT5 block 34*, PGC1a acetyl inh 0 and FGF22 binding 0.
N#C[C@H]1[C@H](c2ccccc2-c2cccc(F)c2)[C@@H](CO)N1C(=O)NC1CCCCC1 was read as FN deposit inh 8, ERAP1 inh -2, SIRT5 block 1 and PGC1a acetyl inh 2.
For COc1ccc(CN2C[C@H](O)COC[C@@H]3O[C@H](CC(=O)N4CCc5ccccc5C4)CC[C@H]32)cc1 the results were FN deposit inh 5, ERAP1 inh 4, SIRT5 block 15*, PGC1a acetyl inh -4 and FGF22 binding 0.
Cn1nc(-c2ccccn2)nc2c(=O)n(C)c(=O)nc1-2 was read as FN deposit inh 13, ERAP1 inh 16, SIRT5 block 3, PGC1a acetyl inh 80* and FGF22 binding 0.
COc1ccc(/C=N/N2CCN(Cc3ccccc3)CC2)cc1 was read as FN deposit inh -1, ERAP1 inh -2, SIRT5 block -1, PGC1a acetyl inh -1 and FGF22 binding 0.
`CCNC(=O)C[C@H]1CC[C@H]2[C@H](COc3ccc(NC(=O)c4cccs4)cc3C(=O)N2C)O1` gave FN deposit inh -6, ERAP1 inh -1, SIRT5 block -4, PGC1a acetyl inh -11 and FGF22 binding 0.
CCCCn1c(N)c(N(CCOC)C(=O)c2cnc(C)cn2)c(=O)[nH]c1=O was read as FN deposit inh -1, ERAP1 inh 49*, SIRT5 block -3 and FGF22 binding 0.
Screening C[C@@H]1CN([C@H](C)CO)S(=O)(=O)c2ccc(-c3cccnc3)cc2O[C@H]1CN(C)C(=O)CN(C)C returned FN deposit inh 3, ERAP1 inh -2, SIRT5 block -2, PGC1a acetyl inh 10 and FGF22 binding 0.
Screening Cc1cc(/C=C2/NC(=O)NC2=O)c(C)n1-c1ccc(N2CCOCC2)cc1 returned FN deposit inh -2, ERAP1 inh 0, SIRT5 block 0 and FGF22 binding 43*.
C/C=C/c1ccc2c(c1)O[C@H](CN(C)C(=O)Nc1ccc(C(F)(F)F)cc1)[C@H](C)CN([C@H](C)CO)S2(=O)=O was read as FN deposit inh 18, ERAP1 inh 0, SIRT5 block 12, PGC1a acetyl inh 15 and FGF22 binding 1.8*.
Screening COCC(=O)Nc1ccc2c(c1)[C@H]1C[C@H](CC(=O)NC3CCCCC3)O[C@@H](CO)[C@H]1O2 returned FN deposit inh -4, ERAP1 inh -2, SIRT5 block 1, PGC1a acetyl inh 1 and FGF22 binding 0.
For CCCCCCC1(C)NC(=S)N(c2ccccc2)N1 (stereo not given) the results were FN deposit inh -5, ERAP1 inh 21, SIRT5 block -1, PGC1a acetyl inh -4 and FGF22 binding 0.
`Cc1nc2c(cnn2-c2ccccc2)c(=O)n1/N=C/c1ccccc1` gave FN deposit inh -9, ERAP1 inh 1 and FGF22 binding 0.
`COc1ccccc1CN1C(=O)c2ccccc2[C@@]2(Cc3ccccc3N(CCN3CCOCC3)C2=O)[C@@H]1c1ccc(CO)cc1` gave ERAP1 inh 0, SIRT5 block -3, PGC1a acetyl inh 11 and FGF22 binding 0.
O=C(CCCCn1ccc(=O)[nH]c1=O)Nc1ccc(C(=O)O)c(O)c1 was read as FN deposit inh -8, ERAP1 inh -66, PGC1a acetyl inh -5 and FGF22 binding 42.
C=CCc1cc(/C=C/c2nc(O)c([N+](=O)[O-])c(=O)[nH]2)cc(OC)c1O was read as FN deposit inh -8, ERAP1 inh 7, SIRT5 block 9 and FGF22 binding 43*.
For CCCCNCCCOc1ccc(C)cc1Br the results were FN deposit inh -14, ERAP1 inh -1, SIRT5 block -4 and FGF22 binding 44*.
Cc1ccccc1S(=O)(=O)NC(=O)C1(C)CCN1C(=O)Cc1ccccc1Cl (stereo not given) was read as FN deposit inh 2, ERAP1 inh 0, SIRT5 block -3, PGC1a acetyl inh 8 and FGF22 binding 0.
`O=C(CNC(=O)c1ccccc1)OCc1nc2ccccc2s1` gave FN deposit inh -5, ERAP1 inh -2, SIRT5 block -1 and FGF22 binding 43*.
Screening C#Cc1ccc([C@H]2C=C(C(=O)NCc3ccccc3)O[C@@H](OCC)[C@@H]2CCCO)cc1 returned FN deposit inh -3, ERAP1 inh 0, SIRT5 block 21*!, PGC1a acetyl inh -3 and FGF22 binding 0.
For C[C@H](CO)N1C[C@H](C)[C@@H](CN(C)C)Oc2cc(C#CC3CCCCC3)ccc2S1(=O)=O the results were FN deposit inh 2, ERAP1 inh -5, SIRT5 block 12, PGC1a acetyl inh -13 and FGF22 binding 0.
For Cc1ccc(S(=O)(=O)Nc2ccc3c(c2)C(=O)N([C@@H](C)CO)C[C@H](C)[C@H](CN(C)S(=O)(=O)c2ccc(F)cc2)OCCCC[C@@H](C)O3)cc1 the results were ERAP1 inh -2, SIRT5 block 18*, PGC1a acetyl inh -12 and FGF22 binding -1.
